Experimental findings from ChEMBL document CHEMBL1126114, “A novel orally active inhibitor of IL-1 generation: synthesis and structure-activity relationships of 3-(4-hydroxy-1-naphthalenyl)-2-propenoic acid derivatives” (J Med Chem, 1992) are described below.

A word on the Inhibition: it is how much of the control response was suppressed. High values mean strong suppression, low ones little suppression. As a reminder, the IC50 is the concentration at which inhibition is half-maximal. A higher IC50 goes with a need for much substance. What is called inhibition in vivo is the share of the control response that was lost under treatment. A lower inhibition in vivo goes with a weak effect.

Assay type in all cases: functional
For experiment [1], the system named is Rattus norvegicus. In words: In vivo percent inhibition of IL-1 generation in rat CMC-LPS air pouch model at 100 uM concentration (local administration). The method, boiled down: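 Rat air pouch: 10 mL air s.c. into the dorsum, 2% CMC-Na in saline 24 h later, then LPS 5 ng 24 h after CMC. Compound given locally in 5% EtOH-RPMI with 30% autologous serum, 100 μM final in exudate, at 30 min before and just before LPS. Exudate IL-1 (extra- plus intracellular) read by LAF at 4 h. n=5; % inhibition ± SEM.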

Experiment [2] is filed under the species Rattus norvegicus. Kind of experiment: In vitro inhibitory activity against IL-1 generation by using rat exudated macrophages. A digest of the protocol:
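Fisher rat peritoneal exudate cells collected 4 days after i.p. 2.5% glycogen. Cells adhered 1.5 h at 37 °C in 1% normal rat serum. Adherent macrophages stimulated with LPS 1 ng/mL for 4 h ± compound. Intracellular IL-1 read by LAF assay against a recombinant human IL-1α curve. IC50 by least squares; mean of duplicates.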

For another experiment, the species on record is Homo sapiens. Kind of experiment: In vitro inhibitory activity against IL-1 generation by using human monocyte. The method, boiled down:
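Healthy-donor peripheral mononuclear cells, adhered 1.5 h in RPMI 1640 with 10% heat-inactivated autologous serum. Adherent monocytes then stimulated with LPS 1 μg/mL for 16–18 h in 1% autologous serum with 0.1% ethanol, ± drug. Extra- plus intracellular IL-1 read by LAF assay against a recombinant human IL-1β curve. IC50 by least squares; mean of ≥2 experiments.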

Experiment [3] deals with Rattus norvegicus. Kind of experiment: Compound was evaluated in vivo for the percent inhibition of IL-1 generation in rat CMC-LPS air pouch model at 50 mg/Kg concentration (oral administration). A digest of the protocol:
(§1)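 Rat CMC-LPS air pouch: air s.c., 2% CMC-Na 24 h later, LPS 5 ng 24 h after that. Compound given orally in 0.5% methyl cellulose 2 h before LPS. Exudate collected at 4 h; IL-1 (extra- plus intracellular) read by LAF assay against a recombinant human IL-1α curve.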

Experiment [4] deals with Rattus norvegicus. Kind of experiment: Compound was evaluated in vivo for the percent inhibition of IL-1 generation in rat CMC-LPS air pouch model at 200 mg/Kg concentration (oral administration). The method, boiled down:
as §1

Molecules are shown by their SMILES. Several values for one entry are separate records, joined by “and”; a condition that tells them apart may be missing. Identical values can stand only once. A value given as a limit tells only on which side of the number the result lay.

The compound `CCc1cccc2c(/C=C(\Cc3cccs3)C(=O)O)cc(OC)c(O)c12` yielded an Inhibition in the experiment on Rattus norvegicus [1] of 44%. The same compound displayed an IC50 in the experiment listed under Rattus norvegicus [2] of 6500 nM.

On to `CCc1cccc2c(/C(C)=C\C(=O)O)cc(OC)c(O)c12`, for which the Inhibition with Rattus norvegicus [1] was <25%. Also, the IC50 in the experiment listed under Rattus norvegicus [2] was > 10000 nM.

Regarding `CCc1ccc2c(/C=C/C(=O)O)cc(OC)c(O)c2c1`, the Inhibition with Rattus norvegicus [1] is given as <25%. In addition, the values for the IC50 in the experiment filed under Homo sapiens and in the experiment listed under Rattus norvegicus [2] were 4000 nM and 4100 nM, respectively.

For `CCCCCOc1cc(/C=C/C(=O)O)c2cccc(CC)c2c1O`, in the experiment with Rattus norvegicus [1], the Inhibition stood at 33%. Further, the values for the IC50 in the experiment listed under Homo sapiens and in the experiment listed under Rattus norvegicus [2] were 5300 nM and 2500 nM, respectively.

For the compound `CCc1cccc2c(/C=C/C(=O)O)cc(OCCOC)c(O)c12`, the Inhibition in the experiment on Rattus norvegicus [1] is 34%. In addition, the results for the IC50 in the experiment filed under Homo sapiens and in the experiment filed under Rattus norvegicus [2] were > 10000 nM and 3500 nM, respectively.

In the experiment with Rattus norvegicus [1], `CCOc1cc(/C=C/C(=O)O)c2cccc(CC)c2c1O` yielded an Inhibition of 75%. Further, in the experiment listed under Rattus norvegicus [2], the IC50 was 1400 nM.

`CCCc1cccc2c(/C=C(/C)C(=O)O)cc(OC)c(O)c12` registered an inhibition in vivo at 50 mg/kg in the experiment on Rattus norvegicus [3] of 33%. Further, the Inhibition in the experiment on Rattus norvegicus [1] was 87% and 86%.

Compound `CCc1cccc2c(/C=C(\C)C(=O)O)cc(OC)c(O)c12` showed an Inhibition in the experiment with Rattus norvegicus [1] of 85%. Further, in the experiment with Rattus norvegicus [4], at 200 mg/kg the inhibition in vivo was 36%.

Regarding `COc1cc(/C=C(\C)C(=O)O)c2cccc(C(C)C)c2c1O`, the Inhibition in the experiment with Rattus norvegicus [1] is recorded as 70%. Also, the inhibition in vivo at 200 mg/kg in the experiment with Rattus norvegicus [4] was < 25%. Moreover, the IC50 is < 1000 nM in the experiment filed under Homo sapiens and 1000 nM in the experiment listed under Rattus norvegicus [2].

In turn, `CCc1cccc2c(/C=C(/C(=O)O)c3ccccc3)cc(OC)c(O)c12` showed an Inhibition in the experiment with Rattus norvegicus [1] of 42%. In addition, the inhibition in vivo at 200 mg/kg with Rattus norvegicus [4] was < 25%. Moreover, the midpoint of inhibition in the experiment filed under Rattus norvegicus [2], the IC50, lay at 2500 nM.

As for `COc1cc(/C=C/C(=O)O)c2ccccc2c1O`, the Inhibition in the experiment with Rattus norvegicus [1] is on record as <25%. Moreover, the IC50 is 1900 nM in the experiment filed under Homo sapiens and 1400 nM in the experiment filed under Rattus norvegicus [2].

Turning to `CCc1cccc2c(/C(C)=C/C(=O)O)cc(OC)c(O)c12`, the Inhibition in the experiment with Rattus norvegicus [1] was <25%. The IC50 in the experiment listed under Rattus norvegicus [2] is > 10000 nM.

Take `CCc1ccc2c(O)c(OC)cc(/C=C/C(=O)O)c2c1`: in the experiment on Rattus norvegicus [1], the Inhibition is reported as <25%. For the same compound, the IC50 was determined as 3900 nM in the experiment listed under Homo sapiens and 4000 nM in the experiment filed under Rattus norvegicus [2].

`CC/C(=C\c1cc(OC)c(O)c2c(CC)cccc12)C(=O)O`: the Inhibition in the experiment on Rattus norvegicus [1] is 72%. The inhibition in vivo at 200 mg/kg with Rattus norvegicus [4] is 41%. The compound also registered an IC50 in the experiment filed under Rattus norvegicus [2] of 1400 nM.

On to `CCc1c(OC)c(O)c2ccccc2c1/C=C/C(=O)O`, for which the Inhibition in the experiment on Rattus norvegicus [1] was <25%. For the same compound, the IC50 in the experiment filed under Homo sapiens and in the experiment filed under Rattus norvegicus [2] was > 10000 nM each time.

Regarding `CCCc1cccc2c(/C=C(\CC)C(=O)O)cc(OC)c(O)c12`, the Inhibition in the experiment with Rattus norvegicus [1] was found to be 91%. In the experiment on Rattus norvegicus [4], this compound displayed an inhibition in vivo at 200 mg/kg of 62%. The results for the IC50 in the experiment listed under Homo sapiens and in the experiment listed under Rattus norvegicus [2] were 3700 nM and < 1000 nM, respectively.

For `CCCc1cccc2c(/C=C(\C)C(=O)O)cc(OC)c(O)c12`, the inhibition in vivo at 50 mg/kg in the experiment on Rattus norvegicus [3] was < 25%. In the experiment with Rattus norvegicus [1], the Inhibition is 91%. The compound also gave an inhibition in vivo at 200 mg/kg with Rattus norvegicus [4] of 67%.

`COc1cc(/C=C/C(=O)O)c2cccc(C)c2c1O`: the Inhibition with Rattus norvegicus [1] is listed as <25%. The IC50 is 2500 nM in the experiment filed under Homo sapiens and < 1000 nM in the experiment filed under Rattus norvegicus [2].

For `CCc1cccc2c(/C=C/C(=O)O)cc(OCc3ccccc3)c(O)c12`, the Inhibition in the experiment with Rattus norvegicus [1] is given as 39%. The half-maximal inhibitory concentration (IC50) in the experiment listed under Homo sapiens turned out to be 6700 nM; in the experiment filed under Rattus norvegicus [2], 1900 nM.

In the experiment with Rattus norvegicus [1], `CCc1cccc2c(/C=C/C(=O)O)cc(OC)c(O)c12` gave an Inhibition of 88%. Moreover, in the experiment with Rattus norvegicus [4], the inhibition in vivo at 200 mg/kg is < 25%. For the same compound, the figures for the IC50 in the experiment listed under Homo sapiens and in the experiment listed under Rattus norvegicus [2] were 2400 nM and 1500 nM, respectively.

`CCc1cccc2c(/C=C(\Cc3ccccc3)C(=O)O)cc(OC)c(O)c12` displayed an Inhibition with Rattus norvegicus [1] of 79%. The inhibition in vivo at 200 mg/kg with Rattus norvegicus [4] is < 25%. Moreover, in the experiment listed under Rattus norvegicus [2], half-maximal inhibition (IC50) required 2300 nM.

Consider `CCc1c(OC)c(O)c2c(CC)cccc2c1/C=C/C(=O)O`, for which the Inhibition in the experiment on Rattus norvegicus [1] is reported as <25%. For the same compound, the IC50 in the experiment filed under Homo sapiens is > 10000 nM.

For the compound `COc1cc(/C=C/C(=O)O)c2cccc(C(C)C)c2c1O`, the Inhibition in the experiment on Rattus norvegicus [1] was 73%. In the experiment on Rattus norvegicus [4], the inhibition in vivo at 200 mg/kg is < 25%. Also, the IC50 was 1400 nM in the experiment filed under Homo sapiens and 1000 nM in the experiment filed under Rattus norvegicus [2].

As to `CCCc1cccc2c(/C=C(/CC)C(=O)O)cc(OC)c(O)c12`, 50 mg/kg produced 47% inhibition in vivo in the experiment with Rattus norvegicus [3]. Besides, the Inhibition in the experiment with Rattus norvegicus [1] was 90% and 78%. Also, the IC50 in the experiment filed under Homo sapiens and in the experiment listed under Rattus norvegicus [2] was < 1000 nM each time.

Compound `CCCC/C(=C\C(=O)O)c1cc(OC)c(O)c2c(CC)cccc12` yielded an Inhibition with Rattus norvegicus [1] of 52%. For the same compound, the IC50 was 5800 nM in the experiment listed under Homo sapiens and > 10000 nM in the experiment filed under Rattus norvegicus [2].

In turn, `CC/C(=C/c1cc(OC)c(O)c2c(CC)cccc12)C(=O)O` had an inhibition in vivo at 50 mg/kg with Rattus norvegicus [3] of 43%. Moreover, the Inhibition in the experiment on Rattus norvegicus [1] is 90% and 71%. The compound further came in with an IC50 in the experiment filed under Rattus norvegicus [2] of 2100 nM.

With `CCCc1cccc2c(/C=C(/Cc3ccccc3)C(=O)O)cc(OC)c(O)c12`, the Inhibition in the experiment with Rattus norvegicus [1] came to 91%. Besides, the inhibition in vivo at 200 mg/kg in the experiment on Rattus norvegicus [4] came out at 51%. Further, the IC50 in the experiment listed under Rattus norvegicus [2] was 1600 nM.

In the experiment with Rattus norvegicus [3], `COc1cc(/C=C(/C)C(=O)O)c2cccc(C(C)C)c2c1O` yielded an inhibition in vivo at 50 mg/kg of 29%. In addition, the Inhibition in the experiment with Rattus norvegicus [1] was 87% and 79%. The IC50 in the experiment filed under Homo sapiens amounted to 2100 nM; in the experiment listed under Rattus norvegicus [2] it was 1400 nM.

As for `COCCCc1cccc2c(/C=C/C(=O)O)cc(OC)c(O)c12`, in the experiment on Rattus norvegicus [1], the Inhibition is <25%. In the experiment listed under Rattus norvegicus [2], this compound returned an IC50 of 6300 nM.

For `CCc1cccc2c(O)c(OC)cc(/C=C/C(=O)O)c12`, the Inhibition with Rattus norvegicus [1] stood at 26%. Moreover, the IC50 came out at 1800 nM in the experiment filed under Homo sapiens and 5500 nM in the experiment listed under Rattus norvegicus [2].

In the case of `CCCc1cccc2c(/C=C/C(=O)O)cc(OC)c(O)c12`, the inhibition in vivo at 50 mg/kg with Rattus norvegicus [3] is < 25%. In the experiment with Rattus norvegicus [1], the Inhibition is 91%. The compound also registered an inhibition in vivo at 200 mg/kg in the experiment with Rattus norvegicus [4] of 32%. The IC50 in the experiment filed under Homo sapiens is 2300 nM; in the experiment listed under Rattus norvegicus [2], < 1000 nM.

Take `CCc1cccc2c(/C=C(/Cc3ccccc3)C(=O)O)cc(OC)c(O)c12`: the inhibition in vivo at 50 mg/kg in the experiment on Rattus norvegicus [3] was < 25%. This compound also displayed an IC50 in the experiment filed under Rattus norvegicus [2] of 2100 nM.
